Experimental data: ChEMBL document CHEMBL3244066, “Inhibition of histidine decarboxylase. Derivatives of histidine” (J Med Chem, 1977)
Peptide text beside a SMILES is read from it.

The molecules below were run against T1, Histidine decarboxylase (Rattus norvegicus) (UniProt P16453) (assay: Inhibition of histidine decarboxylase in Sprague-Dawley rat stomach assessed as decrease in 14CO2 production using L-histidine-carboxyl-14C as substrate at 0.32 mM by scintillation counting analysis).
T1 sequence (whole entry): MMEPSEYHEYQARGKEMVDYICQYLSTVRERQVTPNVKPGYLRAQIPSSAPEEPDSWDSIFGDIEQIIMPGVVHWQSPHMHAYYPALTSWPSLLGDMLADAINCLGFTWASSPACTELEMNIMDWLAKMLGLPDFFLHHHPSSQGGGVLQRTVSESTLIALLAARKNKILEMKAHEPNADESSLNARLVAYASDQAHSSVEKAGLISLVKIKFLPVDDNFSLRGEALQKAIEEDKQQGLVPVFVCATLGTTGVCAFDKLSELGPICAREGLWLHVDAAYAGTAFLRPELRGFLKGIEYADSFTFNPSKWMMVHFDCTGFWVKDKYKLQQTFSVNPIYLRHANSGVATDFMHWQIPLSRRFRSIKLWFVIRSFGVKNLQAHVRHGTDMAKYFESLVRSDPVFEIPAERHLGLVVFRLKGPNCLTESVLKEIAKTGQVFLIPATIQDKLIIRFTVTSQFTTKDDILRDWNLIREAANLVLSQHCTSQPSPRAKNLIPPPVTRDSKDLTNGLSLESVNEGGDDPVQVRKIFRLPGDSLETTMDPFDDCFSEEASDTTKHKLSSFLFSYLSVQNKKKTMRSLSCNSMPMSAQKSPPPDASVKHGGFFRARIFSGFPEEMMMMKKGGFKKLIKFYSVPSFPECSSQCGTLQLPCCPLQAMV
In short: (§1)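 Enzyme from rat stomach: homogenized in 0.1 M K phosphate–0.1 mM pyridoxal phosphate, pH 6.9, at 0–4 °C. Then 39 000g and 100 000g spins and a 20–45% ammonium sulfate cut. Assayed in triplicate with 0.05 M K phosphate, pH 6.9, 0.03 mM PLP and 0.24 mM L-histidine-carboxyl-14C (final) for 30 min at 37 °C. Inhibitors were fresh in water, generally 0.1 mM. HCl-released 14CO2 was trapped on Hyamine paper for 1 h and counted. % inhibition was taken after blank subtraction.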
With `C[C@](N)(Cc1c[nH]cn1)C(=O)O` the inhibition was 50%.

Each molecule was assayed against T2, Histidine decarboxylase (Rattus norvegicus, UniProt P16453) (assay: Inhibition of histidine decarboxylase in Sprague-Dawley rat stomach assessed as decrease in 14CO2 production using L-histidine-carboxyl-14C as substrate by Dixon plot analysis).
T2 sequence (P16453 whole entry): T1 sequence (whole entry)
In short: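 Ki from a Dixon plot of reciprocal activity versus inhibitor concentration. Used the ammonium sulfate–fractionated rat stomach extract, 0.24 mM L-histidine-carboxyl-14C, 0.03 mM PLP, pH 6.9 phosphate, 30 min at 37 °C, and Hyamine trapping of 14CO2 with scintillation counting. Inhibitor was run in duplicate at four concentrations from 1 to 50 μM.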
In the case of `COC(=O)[C@@H](N)Cc1c[nH]cn1`, the Ki is reported as 1800 nM.

The molecules below were run against T1, Histidine decarboxylase (Rattus norvegicus) (assay: Inhibition of histidine decarboxylase in Sprague-Dawley rat stomach assessed as decrease in 14CO2 production using L-histidine-carboxyl-14C as substrate at 0.012 mM by scintillation counting analysis).
In short: as §1
Work on `CCOC(=O)[C@@H](N)Cc1c[nH]cn1` yielded an inhibition of 50%.

What follows are molecules tested against T1, Histidine decarboxylase (Rattus norvegicus) (assay: Inhibition of histidine decarboxylase in Sprague-Dawley rat stomach assessed as decrease in 14CO2 production using L-histidine-carboxyl-14C as substrate at 0.13 mM by scintillation counting analysis).
In short: as §1
`O=C(O)[C@@H](O)Cc1c[nH]cn1` gave an inhibition of 0%.
Molecule `O=C(O)CCc1c[nH]cn1` has an inhibition of 9%.

These molecules were tested against T1, Histidine decarboxylase (Rattus norvegicus) (assay: Inhibition of histidine decarboxylase in Sprague-Dawley rat stomach assessed as decrease in 14CO2 production using L-histidine-carboxyl-14C as substrate at 0.10 mM by scintillation counting analysis).
In short: as §1
`O=C(O)C(Br)Cc1cnc[nH]1` (racemic) was tested, and the inhibition was 13%.
For `COC(=O)CCc1c[nH]cn1`, the inhibition was 10%.
`C[n+]1c[nH]cc1C[C@H](N)C(=O)O` was tested, and the inhibition was 0%.
With `CNC(=O)C(N)Cc1c[nH]cn1` (racemic) the inhibition was 0%.
In the case of `N[C@@H](Cc1c[nH]cn1)C(=O)NCC(=O)O` (H-His-Gly-OH), the inhibition is reported as 0%.
With `COC(=O)C(C)(Cc1c[nH]cn1)[N+](=O)[O-]` (racemic) the inhibition was 25%.
`N[C@@H](Cc1nc[nH]c1[N+](=O)[O-])C(=O)O` gave an inhibition of 0%.
Work on `CCCCC(Cc1c[nH]cn1)(C(=O)OC)[N+](=O)[O-]` (racemic) yielded an inhibition of 24%.
In the case of `CCCC(N)(Cc1c[nH]cn1)C(=O)OC` (racemic), the inhibition is reported as 2%.
`CCOC(=O)C(Cc1c[nH]cn1)(c1ccccc1)[N+](=O)[O-]` (racemic) showed an inhibition of 22%.
`CCCC(Cc1c[nH]cn1)(C(=O)OC)[N+](=O)[O-]` (racemic) gave an inhibition of 32%.
Work on `Cc1nc(CC(N)C(=O)O)c[nH]1` (racemic) yielded an inhibition of 0%.
With `C[C@](N)(Cc1c[nH]cn1)C(=O)O` the inhibition was 19%.
`N[C@@H](Cc1cnc[nH]1)C(=O)NO` was tested, and the inhibition was 14%.
`CCOC(=O)C(N)(CC)Cc1c[nH]cn1` (racemic) gave an inhibition of 13%.
In the case of `CCCCOC(=O)C(N)Cc1c[nH]cn1` (racemic), the inhibition is reported as 62%.
With `CCOC(=O)C(CC)(Cc1c[nH]cn1)[N+](=O)[O-]` (racemic) the inhibition was 5%.
With `Cn1cnc(C[C@H](N)C(=O)O)c1` the inhibition was 0%.
Molecule `COC(=O)[C@@H](N)Cc1nc[nH]c1[N+](=O)[O-]` has an inhibition of 3%.
Work on `COC(=O)C(C)(N)Cc1c[nH]cn1` (racemic) yielded an inhibition of 3%.
In the case of `CCCCC(N)(Cc1c[nH]cn1)C(=O)OC` (racemic), the inhibition is reported as 0%.
Work on `CCCCC(N)(Cc1c[nH]cn1)C(=O)O` (racemic) yielded an inhibition of 3%.
`CCCOC(=O)C(N)Cc1c[nH]cn1` (racemic) showed an inhibition of 22%.

What follows are molecules tested against T1, Histidine decarboxylase (Rattus norvegicus) (assay: Inhibition of histidine decarboxylase in Sprague-Dawley rat stomach assessed as decrease in 14CO2 production using L-histidine-carboxyl-14C as substrate at 0.50 mM by scintillation counting analysis).
In short: as §1
`CC(=O)N[C@@H](Cc1c[nH]cn1)C(=O)O` showed an inhibition of 0%.

Each molecule was assayed against T1, Histidine decarboxylase (Rattus norvegicus) (assay: Inhibition of histidine decarboxylase in Sprague-Dawley rat stomach assessed as decrease in 14CO2 production using L-histidine-carboxyl-14C as substrate at 0.004 mM by scintillation counting analysis).
In short: as §1
With `COC(=O)[C@@H](N)Cc1c[nH]cn1` the inhibition was 50%.
